{
  "source": "ChEMBL document CHEMBL1138476",
  "about": "(J Med Chem, 2009)",
  "key": {"[1]": {"experiment": "Clearance in rat at 1 mg/kg, iv and 5 mg/kg, po", "format": "ADME, organism-based", "settings": "in vivo", "in_short": "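Rats (n = 3) received 1 mg/kg iv in 10% DMAC, 70% propylene glycol and deionized water, or 5 mg/kg orally in 0.5% methylcellulose.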"}, "Rattus norvegicus [2]": {"test_system": "Rattus norvegicus", "experiment": "Toxicity in rat assessed as total distance traveled at 3 mg/kg, po after 1 hr by spontaneous locomotor test", "format": "organism-based", "design": "dose 3 mg/kg, route oral", "settings": "in vivo", "in_short": "(§1)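 Rat spontaneous locomotor activity test with oral dosing in 0.25% Methocel 1 h before testing, at doses up to 100 mg/kg. Values are mean ± SEM, with N rats per group, compared with the vehicle (zero-dose) group.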"}, "Canis familiaris [3]": {"test_system": "Canis familiaris", "experiment": "Effect on respiratory function in spontaneously breathing mongrel dog assessed as change in pulmonary compliance at 5 mg/kg after intravenous infusion for 30 mins (RVb= -2.8+/-4.0 %)", "format": "functional, Canis lupus familiaris"}, "Rattus norvegicus [4]": {"test_system": "Rattus norvegicus", "experiment": "Toxicity in rat assessed as time spent on rotarod at 3 mg/kg, po after 1 hr by rotarod test", "format": "organism-based", "design": "dose 3 mg/kg, route oral", "settings": "in vivo", "in_short": "(§2)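 Rats, n = 8 per dose, dosed po in 0.25% Methocel 1 h before testing, at 0, 1.0, 3.0, 10, 30 and 100 mg/kg. Read-out is time on rotorod (s), mean ± SEM, compared with the vehicle (zero-dose) group.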"}, "Rattus norvegicus [5]": {"test_system": "Rattus norvegicus", "experiment": "Ex vivo receptor occupancy of CRF receptor in rat brain at 1 mg/kg, po by [125I]sauvagine binding and autoradiography relative to control", "format": "functional", "in_short": "(§3)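 Rats were given 0.3, 1, 3, 10 or 30 mg/kg po in 0.25% Methocel 60 min before sacrifice. Brains were removed, sectioned and frozen at −80 °C. Ex vivo CRF receptor binding gave occupancy relative to vehicle-treated rats, reported as mean ± SEM.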"}, "Canis familiaris [6]": {"test_system": "Canis familiaris", "experiment": "Effect on respiratory function in spontaneously breathing mongrel dog assessed as change in mean arterial pressure at 5 mg/kg after intravenous infusion for 6 mins (RVb= 1.5+/-0.9 %)", "format": "functional, Canis lupus familiaris, Artery"}, "[7]": {"experiment": "Solubility in 0.01 N HCl at pH 2.5", "format": "physicochemical"}, "Rattus norvegicus [8]": {"test_system": "Rattus norvegicus", "experiment": "Effect on acute renal function in rat assessed as change in urine protein level per 100 gm body weight at 30 mg/kg, po (RVb= 12.0+/-2.4 mg/dl)", "format": "functional"}, "Rattus norvegicus [9]": {"test_system": "Rattus norvegicus", "experiment": "Toxicity in rat assessed as time spent on rotarod at 1 mg/kg, po after 1 hr by rotarod test", "format": "organism-based", "design": "dose 1 mg/kg, route oral", "settings": "in vivo", "in_short": "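Rats (N = 8 per dose) dosed po in 0.25% Methocel 1 h before rotorod testing. Time on rotorod in s, given as mean ± SEM against a vehicle (zero dose) group.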"}, "[10]": {"experiment": "Plasma concentration in spontaneously breathing dog at 5 mg/kg, iv after 60 mins", "format": "ADME, organism-based, Canis lupus familiaris", "design": "dose 5 mg/kg, route intravenous", "in_short": "(§4)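 Spontaneously breathing, barbiturate-anesthetized mongrel dogs (n = 4) infused iv at 5.0 mg/kg over 6 min. Total pooled plasma concentrations taken at 6, 15, 30 and 60 min.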"}, "Adenosine receptor A1": {"target": "T1, Adenosine receptor A1 (Rattus norvegicus, UniProt P25099)", "T1 sequence (P25099 whole entry)": "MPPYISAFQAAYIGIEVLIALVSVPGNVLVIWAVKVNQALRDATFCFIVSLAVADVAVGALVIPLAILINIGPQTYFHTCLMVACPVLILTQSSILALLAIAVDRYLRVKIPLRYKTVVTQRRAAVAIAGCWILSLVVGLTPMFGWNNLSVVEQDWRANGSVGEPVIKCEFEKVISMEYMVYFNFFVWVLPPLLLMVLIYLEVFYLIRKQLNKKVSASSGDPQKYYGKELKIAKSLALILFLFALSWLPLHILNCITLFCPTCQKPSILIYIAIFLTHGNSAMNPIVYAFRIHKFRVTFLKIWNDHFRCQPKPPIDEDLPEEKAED", "experiment": "Binding affinity to rat adenosine A1 receptor expressed in CHO cells", "format": "cell-based", "in_short": "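Cloned rat adenosine A1 receptor transfected into CHO cells, part of a contracted screen.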"}, "Canis familiaris [11]": {"test_system": "Canis familiaris", "experiment": "Effect on respiratory function in spontaneously breathing mongrel dog assessed as change in intrapleural pressure at 5 mg/kg after intravenous infusion for 6 mins (RVb= -21.2+/-26.5 %)", "format": "functional, Canis lupus familiaris"}, "Canis familiaris [12]": {"test_system": "Canis familiaris", "experiment": "Effect on respiratory function in spontaneously breathing mongrel dog assessed as change in mean arterial pressure at 5 mg/kg after intravenous infusion for 60 mins (RVb= 5.1+/-3.5 %)", "format": "functional, Canis lupus familiaris, Artery"}, "Canis familiaris [13]": {"test_system": "Canis familiaris", "experiment": "Effect on respiratory function in spontaneously breathing mongrel dog assessed as change in airway resistance at 5 mg/kg after intravenous infusion for 60 mins (RVb= 17.3+/-15.1 %)", "format": "functional, Canis lupus familiaris"}, "[14]": {"experiment": "Cmax in chimpanzee at 1 mg/kg, po", "format": "ADME, organism-based, Pan troglodytes", "design": "dose 1 mg/kg, route oral", "settings": "in vivo", "in_short": "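Chimpanzee PK. Oral: 1 mg/kg in two alert animals, given as a 1 mg/mL suspension in 50–50 (v/v) 0.5% methylcellulose/Tang orange juice with 1% Tween-80. IV: 0.5 mg/kg in one animal in 10% DMAC, 70% propylene glycol and deionized water, infused over 10 min (0.2 mL/kg). EDTA blood was taken predose and at 2–96 h; iv sampling added 6, 15 and 30 min.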"}, "[15]": {"experiment": "Cmax in Beagle dog at 1 mg/kg, po by cassette dosing", "format": "ADME, organism-based, Canis lupus familiaris", "design": "dose 1 mg/kg, route oral", "settings": "in vivo"}, "[16]": {"experiment": "AUC in Beagle dog at 1 mg/kg, po by cassette dosing", "format": "ADME, organism-based, Canis lupus familiaris", "design": "dose 1 mg/kg, route oral", "settings": "plasma"}, "[17]": {"experiment": "Lipophilicity log P of the compound", "format": "physicochemical", "settings": "octanol/water"}, "Rattus norvegicus [18]": {"test_system": "Rattus norvegicus", "experiment": "Effect on acute renal function in rat assessed as change in urine volume per 100 gm body weight at 30 mg/kg, po (RVb= 1.7+/-0.2 ml/100g)", "format": "functional"}, "Rattus norvegicus [19]": {"test_system": "Rattus norvegicus", "experiment": "Toxicity in rat assessed as total distance traveled at 100 mg/kg, po after 1 hr by spontaneous locomotor test", "format": "organism-based", "design": "dose 100 mg/kg, route oral", "settings": "in vivo", "in_short": "as §1"}, "Canis familiaris [20]": {"test_system": "Canis familiaris", "experiment": "Effect on respiratory function in spontaneously breathing mongrel dog assessed as change in heart rate at 5 mg/kg after intravenous infusion for 15 mins (RVb= -2.3+/-1.7 %)", "format": "functional, Canis lupus familiaris"}, "Canis familiaris [21]": {"test_system": "Canis familiaris", "experiment": "Effect on respiratory function in spontaneously breathing mongrel dog assessed as change in mean arterial pressure at 5 mg/kg after intravenous infusion for 15 mins (RVb= 2.1+/-1.5 %)", "format": "functional, Canis lupus familiaris, Artery"}, "Rattus norvegicus [22]": {"test_system": "Rattus norvegicus", "experiment": "Ex vivo receptor occupancy of CRF receptor in rat brain at 0.3 mg/kg, po by [125I]sauvagine binding and autoradiography relative to control", "format": "functional", "in_short": "as §3"}, "Canis familiaris [23]": {"test_system": "Canis familiaris", "experiment": "Effect on respiratory function in spontaneously breathing mongrel dog assessed as change in mean arterial pressure at 5 mg/kg after intravenous infusion for 30 mins (RVb= 4.0+/-3.0 %)", "format": "functional, Canis lupus familiaris, Artery"}, "Rattus norvegicus [24]": {"test_system": "Rattus norvegicus", "experiment": "Toxicity in rat assessed as time spent on rotarod at 10 mg/kg, po after 1 hr by rotarod test", "format": "organism-based", "design": "dose 10 mg/kg, route oral", "settings": "in vivo", "in_short": "as §2"}, "[25]": {"experiment": "Plasma concentration in spontaneously breathing dog at 5 mg/kg, iv after 15 mins", "format": "ADME, organism-based, Canis lupus familiaris", "design": "dose 5 mg/kg, route intravenous", "in_short": "as §4"}, "Canis familiaris [26]": {"test_system": "Canis familiaris", "experiment": "Effect on respiratory function in spontaneously breathing mongrel dog assessed as change in minute volume at 5 mg/kg after intravenous infusion for 60 mins (RVb= -13.4+/-10.7 %)", "format": "functional, Canis lupus familiaris"}, "[27]": {"experiment": "Solubility in ethanol", "format": "physicochemical"}, "Canis familiaris [28]": {"test_system": "Canis familiaris", "experiment": "Effect on respiratory function in spontaneously breathing mongrel dog assessed as change in airway resistance at 5 mg/kg after intravenous infusion for 15 mins (RVb= 27.8+/-17.9 %)", "format": "functional, Canis lupus familiaris"}},
  "data": [
    {"smiles": "CC[C@@H](C)Nc1nc(C)nc2c(-c3ccc(OC)nc3C)c(C)nn12", "note": "[PEXACERFONT]", "values": [
      {"measurement": "clearance", "setting": "[1]", "result": 17.9, "unit": "mL/min/kg"},
      {"measurement": "Activity", "setting": "Rattus norvegicus [2]", "result": 5639, "unit": "cm"},
      {"measurement": "Activity", "setting": "Canis familiaris [3]", "result": -22.3, "unit": "%"},
      {"measurement": "Time", "setting": "Rattus norvegicus [4]", "result": 162, "unit": "s"},
      {"measurement": "Activity", "setting": "Rattus norvegicus [5]", "result": 26, "unit": "%"},
      {"measurement": "Activity", "setting": "Canis familiaris [6]", "result": 3.8, "unit": "%"},
      {"measurement": "solubility", "setting": "[7]", "result": 16.3, "unit": "mg/mL"},
      {"measurement": "Activity", "setting": "Rattus norvegicus [8]", "result": 6.6, "unit": "mg/dL"},
      {"measurement": "Time", "setting": "Rattus norvegicus [9]", "result": 133, "unit": "s"},
      {"measurement": "concentration at 1 h", "setting": "[10]", "result": 229, "unit": "nM"},
      {"measurement": "Ki", "setting": "Adenosine receptor A1", "result": 2660, "unit": "nM"},
      {"measurement": "Activity", "setting": "Canis familiaris [11]", "result": 3.3, "unit": "%"},
      {"measurement": "Activity", "setting": "Canis familiaris [12]", "result": 4, "unit": "%"},
      {"measurement": "Activity", "setting": "Canis familiaris [13]", "result": -23.6, "unit": "%"},
      {"measurement": "Cmax", "setting": "[14]", "result": 840, "unit": "nM"},
      {"measurement": "Cmax", "setting": "[15]", "result": 301, "unit": "nM"},
      {"measurement": "AUC", "setting": "[16]", "result": 2.02, "unit": "µM·h"},
      {"measurement": "logP", "setting": "[17]", "result": 4.32},
      {"measurement": "Activity", "setting": "Rattus norvegicus [18]", "result": 3, "unit": "mL/100 g"},
      {"measurement": "Activity", "setting": "Rattus norvegicus [19]", "result": 4041, "unit": "cm"},
      {"measurement": "Activity", "setting": "Canis familiaris [20]", "result": -2.9, "unit": "%"},
      {"measurement": "Activity", "setting": "Canis familiaris [21]", "result": 1.2, "unit": "%"},
      {"measurement": "Activity", "setting": "Rattus norvegicus [22]", "result": 37, "unit": "%"},
      {"measurement": "Activity", "setting": "Canis familiaris [23]", "result": 6.2, "unit": "%"},
      {"measurement": "Time", "setting": "Rattus norvegicus [24]", "result": 158, "unit": "s"},
      {"measurement": "concentration at 0.25 h", "setting": "[25]", "result": 835, "unit": "nM"},
      {"measurement": "Activity", "setting": "Canis familiaris [26]", "result": -6, "unit": "%"},
      {"measurement": "solubility", "setting": "[27]", "result": 300, "unit": "mg/mL"},
      {"measurement": "Activity", "setting": "Canis familiaris [28]", "result": 9, "unit": "%"}
    ]}
  ]
}
